Legend:
[1] = tested on: Human immunodeficiency virus 1; assay: Antiviral activity against R5 tropic Human immunodeficiency virus 1 ADA5 subtype B infected in human TZM-bl cells assessed as reduction in virus-induced cytopathic effect after 48 hrs by luminescence assay; type: functional, organism-based
In short: (§1)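 TZM-bl cells (HeLa-derived; CD4, CXCR4, CCR5; LTR-driven luciferase) seeded 1×10^4/well, left overnight at 37 °C, 5% CO2, then infected with 400 TCID50 virus for 2 h. Serial compound dilutions added in duplicate, only at levels giving >50% viability. […] Mean of two independent assays; nevirapine as positive control.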

[2] = Selectivity index, ratio of CC50 for human TZM-bl cells to EC50 for X4 tropic Human immunodeficiency virus 1 UG070 subtype D; type: toxicity, cell-based; details: read-out: Ratio CC50/EC50
[3] = Selectivity index, ratio of CC50 for human TZM-bl cells to EC50 for X4 tropic Human immunodeficiency virus 1 3B subtype B; type: toxicity, cell-based; details: read-out: Ratio CC50/EC50
[4] = Selectivity index, ratio of CC50 for human TZM-bl cells to EC50 for R5 tropic Human immunodeficiency virus 1 ADA5 subtype B; type: toxicity, cell-based; details: read-out: Ratio CC50/EC50
[5] = Cytotoxicity against human TZM-bl cells after 48 hrs by MTT assay; type: cell-based
In short: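 TZM-bl cells seeded 1×10^4/well and left overnight at 37 °C, 5% CO2. Medium then replaced with a two-fold dilution series of compound in quadruplicate. […] Mean of three independent assays.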

[6] = tested on: Human immunodeficiency virus 1; assay: Antiviral activity against X4 tropic Human immunodeficiency virus 1 3B subtype B infected in human TZM-bl cells assessed as reduction in virus-induced cytopathic effect after 48 hrs by luminescence assay; type: functional, organism-based; in short: as §1
[7] = tested on: Human immunodeficiency virus; assay: Inhibition of HIV reverse transcriptase at 100 ug/ml after 1 hr by ELISA relative to control
In short: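 Kit ELISA for HIV RT. Template/primer, biotin- and DIG-labelled dNTPs and RT enzyme in lysis buffer incubated 1 h at 37 °C. Product captured on streptavidin, detected with anti-DIG-peroxidase and ABTS substrate, and read at 405 nm. Percent inhibition calculated against a no-inhibitor sample.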

[8] = tested on: Human immunodeficiency virus 1; assay: Antiviral activity against X4 tropic Human immunodeficiency virus 1 UG070 subtype D infected in human TZM-bl cells assessed as reduction in virus-induced cytopathic effect after 48 hrs by luminescence assay; type: functional, organism-based; in short: as §1
[9] = tested on: Human immunodeficiency virus 1; assay: Antiviral activity against R5 tropic Human immunodeficiency virus 1 VB59 subtype C infected in human TZM-bl cells assessed as reduction in virus-induced cytopathic effect after 48 hrs by luminescence assay; type: functional, organism-based; in short: as §1
[10] = Selectivity index, ratio of CC50 for human TZM-bl cells to EC50 for R5 tropic Human immunodeficiency virus 1 VB59 subtype C; type: toxicity, cell-based; details: read-out: Ratio CC50/EC50
[11] = Human immunodeficiency virus 1, ADA5 subtype B, TZM-bl, 48 h, read-out: EC50
[12] = Human immunodeficiency virus 1, 3B subtype B, TZM-bl, 48 h, read-out: EC50
[13] = Human immunodeficiency virus 1, UG070 subtype D, TZM-bl, 48 h, read-out: EC50
[14] = Human immunodeficiency virus 1, VB59 subtype C, TZM-bl, 48 h, read-out: EC50

For `N#Cc1ccc(NN2C(=O)CSC2c2c(Cl)cccc2Cl)cc1` (configuration not stated), which EC50 [1, 11] is on record?
Its EC50 is 5.42 µM.

What about the selectivity ratio [2] of the same molecule?
Its selectivity ratio is 1.76.

And the selectivity ratio [3]?
The selectivity ratio was 2.14.

What about the selectivity ratio [4] of the same molecule?
The selectivity ratio was 12.

What about the CC50 at 48 h [5] of the same molecule?
Its CC50 at 48 h is 65.3 µM.

What about the EC50 [6, 12] of the same molecule?
Its EC50 is 30.3 µM.

And the inhibition [7]?
Its inhibition is 22.2%.

What about the EC50 [8, 13] of the same molecule?
Its EC50 is 36.9 µM.

What about the EC50 [9, 14] of the same molecule?
Its EC50 is 25.7 µM.

What about the selectivity ratio [10] of the same molecule?
The selectivity ratio was 2.54.

What does the source list for `Cc1cc(C)nc(N2C(=O)CSC2c2c(Cl)cccc2[N+](=O)[O-])c1` (configuration not stated)?
EC50 [1, 11]: 0.08 µM; selectivity ratio [2]: 1690; selectivity ratio [3]: 6940; selectivity ratio [4]: 1740; CC50 at 48 h [5]: 139 µM; EC50 [6, 12]: 0.02 µM; inhibition [7]: 91.5%; EC50 [8, 13]: 0.08 µM; EC50 [9, 14]: 0.08 µM; selectivity ratio [10]: 1690

With `COc1cccc(OC)c1C1SCC(=O)N1c1cc(C)on1` (configuration not stated) as the molecule, how does the EC50 ([1]; tzm-bl) read?
Its EC50 is “Not Active”.

And the selectivity ratio [2]?
Its selectivity ratio is 6.77.

And the selectivity ratio [3]?
Its selectivity ratio is 11.

What about the CC50 at 48 h [5] of the same molecule?
The CC50 at 48 h was 125 µM.

And the EC50 [6, 12]?
The EC50 was 11.3 µM.

What about the inhibition [7] of the same molecule?
Its inhibition is 62.2%.

And the EC50 [8, 13]?
The EC50 was 18.4 µM.

What about the EC50 [9, 14] of the same molecule?
Its EC50 is 20.2 µM.

And the selectivity ratio [10]?
The selectivity ratio was 6.18.

For `Cc1ccnc(N2C(=O)CSC2c2ccc(C#N)cc2)n1` (configuration not stated), which EC50 [1, 11] is on record?
Its EC50 is 55 µM.

And the selectivity ratio [3]?
The selectivity ratio was 1.41.

What about the selectivity ratio [4] of the same molecule?
The selectivity ratio was 2.2.

What about the CC50 at 48 h [5] of the same molecule?
Its CC50 at 48 h is 121 µM.

What about the EC50 [6, 12] of the same molecule?
The EC50 was 85.7 µM.

And the inhibition [7]?
Its inhibition is 43.5%.

And the EC50 ([8]; tzm-bl)?
The EC50 was “Not Active”.

What about the EC50 ([9]; tzm-bl) of the same molecule?
Its EC50 is “Not Active”.

For `O=C1CSC(c2c(F)cccc2F)N1c1ncnc2[nH]cnc12` (configuration not stated), which EC50 [1, 11] is on record?
The EC50 was 27.8 µM.

What about the selectivity ratio [2] of the same molecule?
The selectivity ratio was 0.71.

And the selectivity ratio [3]?
The selectivity ratio was 1.11.

What about the selectivity ratio [4] of the same molecule?
The selectivity ratio was 1.45.

And the CC50 at 48 h [5]?
Its CC50 at 48 h is 40.5 µM.

What about the EC50 [6, 12] of the same molecule?
The EC50 was 36.3 µM.

What about the inhibition [7] of the same molecule?
The inhibition was 70.4%.

And the EC50 [8, 13]?
Its EC50 is 56.5 µM.

What about the EC50 [9, 14] of the same molecule?
Its EC50 is 38.6 µM.

What about the selectivity ratio [10] of the same molecule?
Its selectivity ratio is 1.05.

Which results are given for `O=C(NN1C(=O)CSC1c1c(Cl)cccc1Cl)c1ccncc1` (configuration not stated)?
EC50 [1, 11]: 9.72 µM; selectivity ratio [3]: 4.64; selectivity ratio [4]: 17.5; CC50 at 48 h [5]: 170 µM; EC50 [6, 12]: 36.7 µM; inhibition [7]: 18.9%; EC50 ([8]; tzm-bl): Not Active; EC50 [9, 14]: 26.3 µM; selectivity ratio [10]: 6.47

With `O=C1CSC(c2c(Cl)cccc2Cl)N1c1ncnc2[nH]cnc12` (configuration not stated) as the molecule, how does the EC50 [1, 11] read?
Its EC50 is 11.7 µM.

What about the selectivity ratio [3] of the same molecule?
The selectivity ratio was 1.1.

And the selectivity ratio [4]?
The selectivity ratio was 1.11.

What about the CC50 at 48 h [5] of the same molecule?
Its CC50 at 48 h is 13.1 µM.

And the EC50 [6, 12]?
The EC50 was 11.8 µM.

And the inhibition [7]?
Its inhibition is 50.2%.

Which inhibition [7] does the source give for `Cc1cc(N2C(=O)CSC2c2c(Cl)cccc2[N+](=O)[O-])nc(C)c1Br` (configuration not stated) here?
The inhibition was 77.8%.

For `Cc1ccc(S(=O)(=O)NN2C(=O)CSC2c2c(Cl)cccc2Cl)cc1` (configuration not stated), which EC50 [1, 11] is on record?
Its EC50 is 4.55 µM.

What about the selectivity ratio [3] of the same molecule?
The selectivity ratio was 2.57.

What about the selectivity ratio [4] of the same molecule?
The selectivity ratio was 16.6.

And the CC50 at 48 h [5]?
The CC50 at 48 h was 75.7 µM.

And the EC50 [6, 12]?
The EC50 was 29.4 µM.

What about the inhibition [7] of the same molecule?
Its inhibition is 57.9%.

And the EC50 ([8]; tzm-bl)?
Its EC50 is “Not Active”.

And the EC50 ([9]; tzm-bl)?
The EC50 was “Not Active”.

For `O=C(NN1C(=O)CSC1c1c(F)cccc1Cl)c1ccncc1` (configuration not stated), which EC50 ([1]; tzm-bl) is on record?
The EC50 was “Not Active”.

And the CC50 at 48 h [5]?
Its CC50 at 48 h is 105 µM.

And the EC50 ([6]; tzm-bl)?
Its EC50 is “Not Active”.

And the inhibition [7]?
The inhibition was 81.7%.

With `N#Cc1ccc(C2SCC(=O)N2c2ccc(C#N)cc2)cc1` (configuration not stated) as the molecule, how does the EC50 [1, 11] read?
The EC50 was 61.2 µM.

And the selectivity ratio [2]?
Its selectivity ratio is 1.18.

And the selectivity ratio [3]?
The selectivity ratio was 1.1.

What about the selectivity ratio [4] of the same molecule?
Its selectivity ratio is 1.22.

And the CC50 at 48 h [5]?
Its CC50 at 48 h is 75 µM.

And the EC50 [6, 12]?
Its EC50 is 67.8 µM.

And the EC50 [8, 13]?
Its EC50 is 63.4 µM.

And the EC50 [9, 14]?
The EC50 was 55.7 µM.

What about the selectivity ratio [10] of the same molecule?
The selectivity ratio was 1.34.

Which results are given for `Cc1cc(N2C(=O)CSC2c2ccc(C#N)cc2)nc(C)c1Br` (configuration not stated)?
EC50 [1, 11]: 39.1 µM; selectivity ratio [4]: 1.11; CC50 at 48 h [5]: 43.8 µM; EC50 ([6]; tzm-bl): Not Active; inhibition [7]: 37.5%

What does the source list for `Cc1cc(C)nc(N2C(=O)CSC2c2ccc(C#N)cc2)n1` (configuration not stated)?
EC50 [1, 11]: 99.3 µM; selectivity ratio [3]: 0.97; selectivity ratio [4]: 1.13; CC50 at 48 h [5]: 113 µM; EC50 [6, 12]: 115 µM; inhibition [7]: 41.5%; EC50 ([8]; tzm-bl): Not Active; EC50 ([9]; tzm-bl): Not Active

— ChEMBL document CHEMBL3286255, “Rational design and synthesis of novel thiazolidin-4-ones as non-nucleoside HIV-1 reverse transcriptase inhibitors” (Bioorg Med Chem, 2014)
